# Reference: paper PMC3625964 (Journal of medicinal chemistry, 2013)
# Marks after values point to notes of the source that are not given here.
# Experiments:
# [1] = target: FXIa–CD containing Lys529Ala,Arg530Ala,Arg532Ala triple mutations (Homo sapiens, UniProt P03951, C500S/K547A/R548A/R550A); test: Polybrene competition, S2366 hydrolysis, FXIa-CD triple mutant; format: biochemical; details: 30 μM polybrene
# Method in brief: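 Recombinant FXIa catalytic domain bearing Lys529Ala/Arg530Ala/Arg532Ala (HEK-293 expressed, affinity purified, FXIIa-activated) was tested alongside full-length FXIa and wild-type catalytic domain. Proteolytic activity was measured by S2366 hydrolysis in the presence of 30 μM polybrene and 3 μM test compound.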
# human plasma [2] = test: Prothrombin time; format: biochemical
# Method in brief: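 One-stage recalcification assay. Test compound was brought up in citrated pooled normal human plasma and held 30 s at 37 °C. Prewarmed reconstituted thromboplastin-D was added, and clot time was read on a fibrometer. Runs were in duplicate and the mean of two is reported. A quadratic trend line gave the concentration needed to double clotting time.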
# FXIa-DEGR = FXIa-DEGR (Homo sapiens, UniProt P03951); test: Fluorescence titration of active site labeled FXIa; format: binding; details: 250 nM FXIa-DEGR, pH 7.4, 37 °C; for ΔFMAX: 547 nm
# FXIa-DEGR, sequence (P03951 388-625 limits assumed): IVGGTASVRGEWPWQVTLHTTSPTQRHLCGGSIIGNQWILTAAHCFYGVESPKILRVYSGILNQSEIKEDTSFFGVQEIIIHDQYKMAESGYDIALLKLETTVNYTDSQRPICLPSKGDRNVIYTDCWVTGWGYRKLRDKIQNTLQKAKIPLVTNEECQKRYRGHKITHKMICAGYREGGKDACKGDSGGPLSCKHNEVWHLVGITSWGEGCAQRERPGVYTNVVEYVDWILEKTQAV
# FXIa-DEGR, sequence (P03951 19-387 partner limits assumed): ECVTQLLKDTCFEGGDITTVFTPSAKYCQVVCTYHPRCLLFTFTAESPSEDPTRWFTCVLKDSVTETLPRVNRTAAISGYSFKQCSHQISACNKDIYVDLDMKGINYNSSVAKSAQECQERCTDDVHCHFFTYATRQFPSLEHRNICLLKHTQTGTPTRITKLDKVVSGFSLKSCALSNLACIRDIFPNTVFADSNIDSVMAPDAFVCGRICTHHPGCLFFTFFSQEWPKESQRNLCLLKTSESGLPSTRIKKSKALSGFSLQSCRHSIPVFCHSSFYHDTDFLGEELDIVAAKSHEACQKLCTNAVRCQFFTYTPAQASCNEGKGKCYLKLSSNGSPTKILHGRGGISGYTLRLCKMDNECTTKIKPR
# Method in brief: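 Plasma-derived human FXIa with a dansyl active-site label (FXIa-DEGR, 250 nM) in 50 mM Tris-HCl pH 7.4, 150 mM NaCl, 0.1% PEG8000 at 37 °C was titrated with aliquots of test compound in the same buffer. Emission at 547 nm (excitation 345 nm) was tracked. Hill-equation fits gave KD,app, n and ΔFMAX. At least two runs were done.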
# [3] = test system: Lys529Ala,Arg530Ala,Arg532Ala FXIa-CD; test: Inhibition of FXIa-CD triple mutant; format: biochemical, human; details: Arg532Ala vs FXIa-CD
# Method in brief: (§1)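 Human FXI cDNA with Cys362Ser/Cys482Ser, so the catalytic domain separates from the heavy chain, carried alanine substitutions at 170-helix residues (single or combined). It was stably expressed in HEK-293 with serum-free medium and purified on anti-FXI 1G5.12 affinity. It was activated with 5 μg/ml FXIIa at 37 °C, and the catalytic domain was isolated on 1G5.12. Dose-response used S2366 hydrolysis in 50 mM Tris-HCl pH 7.4, 150 mM NaCl, 0.1% PEG8000, 0.02% Tween80 at 37 °C, with logistic fits.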
# FXIa-CD = FXIa-CD (Homo sapiens, UniProt P03951, C500S); test: Inhibition of recombinant wild type FXIa catalytic domain; format: biochemical; details: catalytic domain alone
# FXIa-CD, sequence (P03951 388-625 C500S): as the sequence (P03951 388-625 limits assumed) above, with C113S counted along it
# Method in brief: as §1
# human plasma [4] = test: Activated partial thromboplastin time; format: biochemical
# Method in brief: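 Citrated pooled normal human plasma was mixed with test compound and prewarmed APTT reagent (0.2% ellagic acid) and incubated 4 min at 37 °C. Clotting was started with prewarmed 25 mM CaCl2, and clot time was read on a fibrometer. Runs were in duplicate. A quadratic trend line of clot time versus concentration gave the concentration doubling clotting time.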
# Lys539Ala FXIa-CD = Lys539Ala FXIa-CD (Homo sapiens, UniProt P03951, C500S/K557A); test: Inhibition of Lys539Ala FXIa-CD mutant; format: biochemical
# Lys539Ala FXIa-CD, sequence (P03951 388-625 C500S/K557A): as the sequence (P03951 388-625 limits assumed) above, with C113S, K170A counted along it
# Method in brief: as §1
# Lys535Ala FXIa-CD = Lys535Ala FXIa-CD (Homo sapiens, UniProt P03951, C500S/K553A); test: Inhibition of Lys535Ala FXIa-CD mutant; format: biochemical
# Lys535Ala FXIa-CD, sequence (P03951 388-625 C500S/K553A): as the sequence (P03951 388-625 limits assumed) above, with C113S, K166A counted along it
# Method in brief: as §1
# human factor XIa [5] = target: T1, human factor XIa (Homo sapiens, UniProt P03951); test: Michaelis-Menten kinetics of S2366 hydrolysis by FXIa in presence of 14S; format: biochemical
# T1 sequence (P03951 388-625 limits assumed): as the sequence (P03951 388-625 limits assumed) above
# T1 sequence (P03951 19-387 partner limits assumed): as the sequence (P03951 19-387 partner limits assumed) above
# human factor XIa [6] = target: T1, human factor XIa; test: Direct inhibition of FXIa, chromogenic substrate; format: biochemical
# FXIa–CD containing Lys529Ala,Arg530Ala,Arg532Ala triple mutations, sequence (P03951 388-625 C500S/K547A/R548A/R550A): as the sequence (P03951 388-625 limits assumed) above, with C113S, K160A, R161A, R163A counted along it
smiles,measurement,setting,value
O=c1c2ccccc2nc(-c2ccc(OS(=O)(=O)O)cc2)n1CCCCCCn1cc(Cn2c(-c3ccc(OS(=O)(=O)O)cc3)nc3ccccc3c2=O)nn1 [Inhibitor 16S],loss in inhibition by addition of polybrene,[1],1.45 fold
same,2 × PT (concentration to double clotting time),human plasma [2]; citrated human plasma,>2000 µM
same,activity in the PT assay,human plasma [2]; human plasma,much less active
same,Hill coefficient n,FXIa-DEGR,6.4 ± 2.0
same,ΔFMAX,FXIa-DEGR,90 ± 3%
same,reduction in potency,[3],approximately 5 fold
same,inhibition of FXIa-CD compared with wild-type enzyme,FXIa-CD,as potently as the wild-type enzyme
same,prolongation of APTT,human plasma [4],dose-dependent prolongation
same,change in IC50 from wild-type FXIa-CD,Lys539Ala FXIa-CD,no change in IC50
same,change in IC50 from wild-type FXIa-CD,Lys535Ala FXIa-CD,no change in IC50
O=c1c2ccccc2nc(-c2cccc(OS(=O)(=O)O)c2)n1CCCCn1cc(Cn2c(-c3ccc(OS(=O)(=O)O)cc3)nc3ccccc3c2=O)nn1 [Inhibitor 14S],Hill coefficient n,FXIa-DEGR,9.0 ± 1.1
same,ΔFMAX,FXIa-DEGR,57 ± 2%
same,mechanism of factor XIa inhibition,human factor XIa [5],non-competitive
same,VMAX of substrate hydrolysis,"human factor XIa [5]; 135 μM 14S, pH 7.4, 37 °C",5.1±0.5 mAU/min
O=c1c2ccccc2nc(-c2ccc(OS(=O)(=O)O)cc2)n1CCCCCn1cc(Cn2c(-c3ccc(OS(=O)(=O)O)cc3)nc3ccccc3c2=O)nn1 [Inhibitor 15S],activity in the PT assay,human plasma [2]; human plasma,much less active
same,Hill coefficient n,FXIa-DEGR,6.8 ± 2.7
same,ΔFMAX,FXIa-DEGR,72 ± 2%
same,prolongation of APTT,human plasma [4],dose-dependent prolongation
O=c1c2ccccc2nc(-c2ccc(OS(=O)(=O)O)cc2)n1Cc1cn(CCn2cc(Cn3c(-c4ccc(OS(=O)(=O)O)cc4)nc4ccccc4c3=O)nn2)nn1 [Inhibitor 28S],IC50,human factor XIa [6],< 100 µM
same,fold less potent than 15S,human factor XIa [6]; versus 15S,approximately 6 fold
O=c1c2ccccc2nc(-c2ccc(OS(=O)(=O)O)cc2)n1CCCCn1cc(Cn2c(-c3ccc(OS(=O)(=O)O)cc3)nc3ccccc3c2=O)nn1 [Inhibitor 13S],activity in the PT assay,human plasma [2]; human plasma,reasonable dose-dependent prolongation of clotting time
same,2-fold increase in PT (concentration),"human plasma [2]; human plasma, calculated from trend line",about 1.12 mM
same,Hill coefficient n,FXIa-DEGR,7.9 ± 1.9
same,ΔFMAX,FXIa-DEGR,66 ± 2 ^b %
same,prolongation of APTT,human plasma [4],dose-dependent prolongation
CC(=O)Oc1cccc(-c2nc3ccccc3c(=O)n2Cc2cn(CCCCn3c(-c4cccc(OS(=O)(=O)O)c4)nc4ccccc4c3=O)nn2)c1 [Inhibitor 7S],inhibition of factor XIa (in words),"human factor XIa [6]; pH 7.4, 37 °C",inactive
